The nature of series [1]: Induction of glutathione reactivity in pH 7.4 PBS buffer assessed as compound formation at 10 mM Andrographolide-14a-O iodoacetate and 10 mM GSH at 50 degC incubated for 8 hrs under argon atmosphere by reverse phase HPLC method. The format is physicochemical. As to conditions: pH 7.4, 8 h, 10000 µM. In outline: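 Ethanolic compound and GSH added to PBS, final 10 mM each with buffer at 2 mM, heated at 50 °C for 8 h.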

Series [2] deals with HEK293. Description: Reduction in NFkappaB expression in p53 deficient HEK293 cells at LC50 level after 48 hrs by Western blot method. In kind it is functional, cell-based. The conditions noted are these: Homo sapiens.
For series [3], the system named is HEK293. Description: Induction of cell cycle arrest in HEK293 cells assessed as accumulation at G1 phase at 15 uM after 48 hrs by propidium iodide staining based flow cytometry (reference value: 53.21 +/- 0.8%). The format is functional, Homo sapiens. (In general: Flow cytometry measures light scatter and fluorescence of single cells or particles in a stream.)

Series [4] can be described thus: Binding affinity to GC-28 DNA (unknown origin) minor groove by DAPI staining based spectrophotometry. In short, it runs like this: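 DAPI–DNA complex fluorescence read at 460 nm emission band; test compound added to the preformed complex and loss of fluorescence followed.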
For series [5], the target named is T1, Nuclear factor NF-kappa-B complex (Homo sapiens) (UniProt Q00653+P19838+Q04206). Description: Inhibition of NFkappaB (unknown origin) expressed in HEK293 cells assessed as reduction in transcriptional activity at 10 uM after 48 hrs by luciferase reporter gene assay. In kind it is cell-based. In outline: (§1)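 HEK-293 at 70% confluence transfected by calcium phosphate with NF-kB luciferase ([…]) and b-Gal ([…]) plasmids, 6–8 h, then fresh serum medium 12 h; treated 48 h, lysed, luciferase read and normalized to b-galactosidase. Three independent experiments.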
T1 sequence (P19838 whole entry, looked up): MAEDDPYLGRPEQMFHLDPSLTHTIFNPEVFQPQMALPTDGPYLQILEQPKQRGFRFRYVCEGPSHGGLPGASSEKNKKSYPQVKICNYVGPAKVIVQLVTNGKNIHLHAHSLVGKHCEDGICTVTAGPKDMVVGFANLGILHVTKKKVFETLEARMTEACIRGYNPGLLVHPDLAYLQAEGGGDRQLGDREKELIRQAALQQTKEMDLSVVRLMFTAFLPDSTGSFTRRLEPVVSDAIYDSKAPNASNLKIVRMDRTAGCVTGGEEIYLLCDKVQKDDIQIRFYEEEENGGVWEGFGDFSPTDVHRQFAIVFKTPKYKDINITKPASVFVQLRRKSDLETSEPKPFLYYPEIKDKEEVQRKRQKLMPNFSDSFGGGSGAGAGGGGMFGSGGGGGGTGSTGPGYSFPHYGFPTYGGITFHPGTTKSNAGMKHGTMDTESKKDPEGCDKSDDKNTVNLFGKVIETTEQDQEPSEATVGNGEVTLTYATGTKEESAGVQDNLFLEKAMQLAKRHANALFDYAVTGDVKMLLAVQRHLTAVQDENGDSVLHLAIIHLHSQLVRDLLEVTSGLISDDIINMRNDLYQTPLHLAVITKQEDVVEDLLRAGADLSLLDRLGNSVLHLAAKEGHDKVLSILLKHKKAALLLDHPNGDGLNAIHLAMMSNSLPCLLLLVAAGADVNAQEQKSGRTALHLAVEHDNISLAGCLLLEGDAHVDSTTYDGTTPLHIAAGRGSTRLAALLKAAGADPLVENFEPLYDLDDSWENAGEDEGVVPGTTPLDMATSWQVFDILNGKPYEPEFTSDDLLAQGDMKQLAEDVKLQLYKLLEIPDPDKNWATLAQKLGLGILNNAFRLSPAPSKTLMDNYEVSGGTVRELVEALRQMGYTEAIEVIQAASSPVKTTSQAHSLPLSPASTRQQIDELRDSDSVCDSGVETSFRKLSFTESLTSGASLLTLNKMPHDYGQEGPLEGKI
T1 sequence (Q00653 whole entry, looked up): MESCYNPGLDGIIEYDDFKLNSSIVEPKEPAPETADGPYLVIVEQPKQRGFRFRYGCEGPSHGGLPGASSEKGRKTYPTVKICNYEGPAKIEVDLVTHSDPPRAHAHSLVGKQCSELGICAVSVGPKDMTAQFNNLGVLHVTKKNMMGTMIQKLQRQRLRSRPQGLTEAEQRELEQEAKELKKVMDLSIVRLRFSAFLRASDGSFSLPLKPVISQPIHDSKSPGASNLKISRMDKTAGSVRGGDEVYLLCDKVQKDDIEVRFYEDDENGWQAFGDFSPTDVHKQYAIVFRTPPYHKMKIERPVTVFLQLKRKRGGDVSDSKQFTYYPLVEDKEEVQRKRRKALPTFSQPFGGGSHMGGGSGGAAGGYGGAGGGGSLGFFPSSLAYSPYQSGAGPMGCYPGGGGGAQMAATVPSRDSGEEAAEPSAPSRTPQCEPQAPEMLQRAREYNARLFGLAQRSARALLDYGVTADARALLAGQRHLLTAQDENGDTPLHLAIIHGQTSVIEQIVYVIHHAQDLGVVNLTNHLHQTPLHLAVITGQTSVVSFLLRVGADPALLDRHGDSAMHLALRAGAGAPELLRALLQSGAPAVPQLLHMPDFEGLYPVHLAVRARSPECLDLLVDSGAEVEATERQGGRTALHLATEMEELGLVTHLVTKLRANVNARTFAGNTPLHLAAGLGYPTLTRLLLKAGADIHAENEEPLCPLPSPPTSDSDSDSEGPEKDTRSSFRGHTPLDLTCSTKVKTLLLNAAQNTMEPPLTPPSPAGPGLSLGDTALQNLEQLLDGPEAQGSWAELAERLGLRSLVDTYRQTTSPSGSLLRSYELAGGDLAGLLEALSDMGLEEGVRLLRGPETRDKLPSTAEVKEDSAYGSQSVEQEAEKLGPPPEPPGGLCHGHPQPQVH
T1 sequence (Q04206 whole entry, looked up): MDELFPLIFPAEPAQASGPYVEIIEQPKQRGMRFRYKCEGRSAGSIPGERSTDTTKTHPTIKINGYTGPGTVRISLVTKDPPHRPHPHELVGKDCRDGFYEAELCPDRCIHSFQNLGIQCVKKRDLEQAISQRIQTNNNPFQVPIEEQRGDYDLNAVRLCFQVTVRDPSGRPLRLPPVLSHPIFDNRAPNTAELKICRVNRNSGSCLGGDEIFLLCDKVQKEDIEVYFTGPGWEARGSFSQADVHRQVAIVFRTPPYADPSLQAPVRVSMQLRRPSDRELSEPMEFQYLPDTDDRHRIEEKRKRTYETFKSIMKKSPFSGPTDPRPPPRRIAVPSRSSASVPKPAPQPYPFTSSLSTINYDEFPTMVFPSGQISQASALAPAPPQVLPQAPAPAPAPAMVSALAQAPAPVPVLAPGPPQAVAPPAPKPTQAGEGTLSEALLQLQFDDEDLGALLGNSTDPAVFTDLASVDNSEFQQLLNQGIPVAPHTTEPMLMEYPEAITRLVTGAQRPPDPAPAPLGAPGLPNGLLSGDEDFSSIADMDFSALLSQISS
For orientation: In a reporter assay the amount or activity of a reporter protein is the signal.

Series [6] deals with HEK293. Briefly: Induction of cell cycle arrest in HEK293 cells assessed as accumulation at S phase at 5 uM after 48 hrs by propidium iodide staining based flow cytometry (reference value: 19.9 +/- 0.5%). In kind it is functional, Homo sapiens.
Series [7] relates to HEK293. Description: Induction of cell cycle arrest in HEK293 cells assessed as accumulation at G1 phase at 20 uM after 48 hrs by propidium iodide staining based flow cytometry (reference value: 53.21 +/- 0.8%). The format is functional, Homo sapiens.
The test system of series [8] is HEK293. Briefly: Induction of cell cycle arrest in HEK293 cells assessed as accumulation at S phase at 10 uM after 48 hrs by propidium iodide staining based flow cytometry (reference value: 19.9 +/- 0.5%). In kind it is functional, Homo sapiens.
In series [9] the test system is HEK293. Briefly: Reduction in Bcl-xL expression in HEK293 cells at LC50 level after 48 hrs by Western blot method. As to conditions: Homo sapiens. The format is functional, cell-based.
The subject of series [10] is HEK293. Description: Induction of apoptosis in HEK293 cells at 5 to 20 uM after 48 hrs by DAPI staining based fluorescence microscopy. In kind it is functional, cell-based. The conditions noted are these: Homo sapiens.
For series [11], the system named is HEK293. Description: Induction of cell cycle arrest in HEK293 cells assessed as accumulation at G2/M phase at 5 uM after 48 hrs by propidium iodide staining based flow cytometry (reference value: 2.63 +/- 0.7%). The format is functional, Homo sapiens.
Series [12] has as its system HEK293. Description: Increase in p53 expression in HEK293 cells at LC50 level after 48 hrs by Western blot method. The format is functional, cell-based. The conditions noted are these: Homo sapiens.
The subject of the next series is Vero. Briefly: Cytotoxicity against african green monkey Vero cells after 48 hrs by MTT assay. The conditions noted are these: chlorocebus sabaeus. In kind it is cell-based. In outline:
(§2)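 Cells seeded at 10,000 per well and exposed to increasing compound concentrations for 48 h. After a PBS wash, MTT (2.5 mg/mL) was added for 6 h at 37 °C, then detergent (10% NP-40, 4 mM HCl), and absorbance was read at 570 nm. LC50 is the concentration causing 50% cell death. Values are means of three independent experiments.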
(In general: Tetrazolium assays rely on reduction of a dye to a coloured formazan, in cell work by metabolically active cells.)

Series [13] deals with HEK293. Briefly: Induction of cell cycle arrest in HEK293 cells assessed as accumulation at S phase at 20 uM after 48 hrs by propidium iodide staining based flow cytometry (reference value: 19.9 +/- 0.5%). The format is functional, Homo sapiens.
Series [14] has as its system HEK293. Briefly: Reduction in Bcl-xL expression in p53 deficient HEK293 cells at LC50 level after 48 hrs by Western blot method. In kind it is functional, cell-based. The conditions noted are these: Homo sapiens.
The test system of series [15] is HEK293. Description: Increase in p53 expression in p53 deficient HEK293 cells at LC50 level after 48 hrs by Western blot method. The format is functional, cell-based. The conditions noted are these: Homo sapiens.
Series [16] deals with HEK293. Description: Cytotoxicity against HEK293 cells after 48 hrs by MTT assay. The format is functional. As to conditions: Homo sapiens, HEK293, 48 h; read-out: LC50 (the source's name). In outline:
as §2

For series [17], the system named is HEK293. Briefly: Induction of apoptosis in HEK293 cells assessed as apoptotic nuclei formation at 10 uM after 48 hrs by DAPI staining based fluorescence microscopy. In kind it is functional, cell-based. As to conditions: Homo sapiens.
For series [18], the system named is HEK293. Description: Increase in caspase-3 expression in HEK293 cells at LC50 level after 48 hrs by immunocytochemistry. The format is functional, cell-based. As to conditions: Homo sapiens.
The test system of series [19] is HEK293. Description: Reduction in NFkappaB expression in HEK293 cells at LC50 level after 48 hrs by Western blot method. The format is functional, cell-based. The conditions noted are these: Homo sapiens.
Series [20] has as its system HEK293. Description: Increase in Bax expression in p53 deficient HEK293 cells at LC50 level after 48 hrs by Western blot method. In kind it is functional, cell-based. As to conditions: Homo sapiens.
Series [21] concerns HEK293. Description: Induction of cell cycle arrest in HEK293 cells assessed as accumulation at G1 phase at 5 uM after 48 hrs by propidium iodide staining based flow cytometry (reference value: 53.21 +/- 0.8%). The format is functional, Homo sapiens.
Series [22] deals with HEK293. Briefly: Induction of apoptosis in HEK293 cells at 20 uM after 48 hrs by propidium iodide staining based flow cytometry (reference value: 24.26 +/- 0.8%). In kind it is functional, Homo sapiens.
Series [23] deals with HEK293. Briefly: Induction of apoptosis in HEK293 cells at 5 uM after 48 hrs by propidium iodide staining based flow cytometry (reference value: 24.26 +/- 0.8%). The format is functional, Homo sapiens.
For series [24], the system named is HEK293. Briefly: Increase in PARP cleavage in p53 deficient HEK293 cells at LC50 level after 48 hrs by Western blot method. In kind it is functional, cell-based. The conditions noted are these: Homo sapiens.
Series [25] deals with MCF7. Briefly: Cytotoxicity against human MCF7 cells after 48 hrs by MTT assay. The format is functional. The conditions noted are these: MCF7, 48 h, read-out: LC50 (the source's name). In short, it runs like this: as §2
Series [26] relates to HEK293. Description: Induction of apoptosis in HEK293 cells at 15 uM after 48 hrs by propidium iodide staining based flow cytometry (reference value: 24.26 +/- 0.8%). In kind it is functional, Homo sapiens.
In series [27] the test system is HEK293. Description: Induction of apoptosis in HEK293 cells at 20 uM after 48 hrs by propidium iodide staining based flow cytometry relative to untreated control. The format is functional, Homo sapiens.
In series [28] the test system is HEK293. Briefly: Induction of cell cycle arrest in HEK293 cells assessed as accumulation at G1 phase at 10 uM after 48 hrs by propidium iodide staining based flow cytometry (reference value: 53.21 +/- 0.8%). The format is functional, Homo sapiens.
Series [29] concerns the target T1, Nuclear factor NF-kappa-B complex (Homo sapiens). Briefly: Inhibition of NFkappaB (unknown origin) expressed in HEK293 cells assessed as reduction in transcriptional activity after 48 hrs by luciferase reporter gene assay. The format is cell-based. In outline: as §1
A short description of series [30]: Cytotoxicity against human MCF10A cells after 48 hrs by MTT assay. In kind it is cell-based. As to conditions: mcf-10a. In short, it runs like this: as §2
Series [31] concerns HEK293. Description: Induction of cell death in HEK293 cells at 15 to 20 uM after 48 hrs by DAPI staining based fluorescence microscopy. In kind it is functional. The conditions noted are these: Homo sapiens.
In series [32] the test system is HEK293. Briefly: Increase in PARP cleavage in HEK293 cells at LC50 level after 48 hrs by Western blot method. The format is functional, cell-based. The conditions noted are these: Homo sapiens.
For series [33], the system named is HEK293. Briefly: Induction of cell cycle arrest in HEK293 cells assessed as accumulation at S phase at 15 uM after 48 hrs by propidium iodide staining based flow cytometry (reference value: 19.9 +/- 0.5%). The format is functional, Homo sapiens.
Series [34] relates to HEK293. Briefly: Induction of cell cycle arrest in HEK293 cells assessed as accumulation at G2/M phase at 15 uM after 48 hrs by propidium iodide staining based flow cytometry (reference value: 2.63 +/- 0.7%). The format is functional, Homo sapiens.
In series [35] the test system is HEK293. Description: Increase in Bax expression in HEK293 cells at LC50 level after 48 hrs by Western blot method. As to conditions: Homo sapiens. The format is functional, cell-based.
Series [36] concerns HEK293. Briefly: Induction of apoptosis in HEK293 cells at 10 uM after 48 hrs by propidium iodide staining based flow cytometry (reference value: 24.26 +/- 0.8%). The format is functional, Homo sapiens.
Series [37] deals with HEK293. Description: Induction of cell cycle arrest in HEK293 cells assessed as accumulation at G2/M phase at 20 uM after 48 hrs by propidium iodide staining based flow cytometry (reference value: 2.63 +/- 0.7%). The format is functional, Homo sapiens.
The test system of series [38] is HEK293. Briefly: Induction of cell cycle arrest in HEK293 cells assessed as accumulation at G2/M phase at 10 uM after 48 hrs by propidium iodide staining based flow cytometry (reference value: 2.63 +/- 0.7%). In kind it is functional, Homo sapiens.
Series [39] in a line: Retention time of the compound by HPLC method. In kind it is physicochemical.
For series [40], the system named is MCF7. Briefly: Cytotoxicity against human MCF7 cells. The format is functional. In outline: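 MTT viability: 10,000 cells/well, 48 h exposure to increasing concentrations, MTT 2.5 mg/mL for 6 h at 37 °C, NP-40/HCl solubilization, absorbance 570 nm. MCF-7 in DMEM with 10% FBS; MCF-10A normal cells run alongside. LC50 from three independent experiments.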

The structures appear in SMILES notation. Calls of active or inactive are those of the source. The calls are words filed in the database; no cut-off is given here.

What is called LC50 is the concentration lethal to half of the exposed cells or organisms. For orientation: GI50 means the concentration that inhibits growth by half.

For `C=C1CC[C@@H]2[C@](C)(CO)[C@H](O)CC[C@@]2(C)[C@@H]1CC(SC[C@H](NC(=O)CC[C@H](N)C(=O)O)C(=O)NCC(=O)O)C1=CCOC1=O` (single isomer, unassigned; diastereomer 1), in series [1], the Drug metabolism entry is given as “metabolite_detected”.

In the case of `C=C1CC[C@@H]2[C@](C)(CO)[C@H](O)CC[C@@]2(C)[C@@H]1C/C=C1/C(=O)OC[C@H]1OC(=O)CBr`, the outcome with HEK293 [2], with HEK293 [14], with HEK293 [15], with HEK293 [20] and in the series on HEK293 [24] was inactive. Further, the Activity was 14.98% in the series with HEK293 [3]; 10.44% in the series with HEK293 [6]; 9.01% in the series with HEK293 [7]; 10.28% in the series with HEK293 [8]; “Dose-dependent effect” in the series on HEK293 [10]; 3.96% in the series on HEK293 [11]. For the same compound, the Activity with HEK293 [13] was determined as 1.57%; in the series with HEK293 [21] it was 25.16%; in the series with HEK293 [22] it was 88.84%; with HEK293 [23], 60.44%; with HEK293 [26], 76.62%; in the series on HEK293 [28] it was 19.57%. The Activity was found to be 6.69% in the series on HEK293 [33]; 1.71% in the series with HEK293 [34]; 67.33% with HEK293 [36]; 0.58% with HEK293 [37]; 2.82% in the series on HEK293 [38]. The outcome (in series [4]; in the series on HEK293 [9]; in the series on HEK293 [12]; in the series with HEK293 [17]; in the series with HEK293 [18]; in the series on HEK293 [19]) was Active. Further, the result in the series with HEK293 [31], in the series with HEK293 [32] and in the series on HEK293 [35] was Active. For the same compound, the results for the fold change (FC) (in series [5]; with HEK293 [27]) were 5 and >4, respectively. In addition, the results for the LC50 (in the series with Vero; in series [30]) were 45 µM and > 40 µM, respectively. The values for the CC50 with HEK293 [16] and in the series on MCF7 [25] were 12 µM and 8.4 µM, respectively. Moreover, the inhibition entry in series [29] is “Dose-dependent effect”. The Retention_time in series [39] was determined as 24.5 min.

For the compound `C=C1CC[C@@H]2[C@](C)(CO)[C@H](O)CC[C@@]2(C)[C@@H]1C/C=C1/C(=O)OC[C@H]1OC(C)=O`, in the series with MCF7 [40], growth was halved (GI50) at 5.49 µM.
